Results as given in ChEMBL document CHEMBL5325428 (Eur J Med Chem, 2023).

Experiments:
SARS-CoV-2 = assay: Antiviral activity against SARS-CoV-2 Wuhan-HU-1 infected in HEK293T cells assessed as inhibition of viral replication incubated for 30 hrs by luciferase reporter gene assay; type: functional, organism-based; conditions: Severe acute respiratory syndrome coronavirus 2, Wuhan-HU-1, HEK-293T
Method in brief: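 This is a non-infectious Wuhan-Hu-1 replicon system, not infectious virus. Replicon RNA was electroporated into 293T cells, which were then incubated for 30 h with compound at 2, 0.5, 0.1 and 0.02 µM or with 0.1% DMSO. Read-out was luciferase activity. Values are mean ± SD.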

[1] = molecular target: Replicase polyprotein 1ab (Severe acute respiratory syndrome coronavirus 2, UniProt P0DTD1); assay: Inhibition of N-terminal His6-tagged full length SARS-CoV-2 3CLpro using FAM-SAVLQ as substrate preincubated with enzyme for 1 hr followed by susbtrate addition and measured after 1 hr by FRET assay
[2] = Inhibition of MERS-CoV 3CLpro using FAM-SAVLQ as substrate preincubated with enzyme for 1 hr followed by susbtrate addition and measured after 1 hr by FRET assay; design: species or system Middle East respiratory syndrome-related coronavirus
[3] = Cytotoxicity against human HEK293T cells assessed as reduction in cell viability incubated for 72 hrs by CytoTox 96 nonradioactive assay; type: toxicity, cell-based, HEK-293T
[4] = test system: Feline infectious peritonitis virus; assay: Antiviral activity against FIPV 1146 infected in CRFK cells assessed as inhibition of viral replication incubated for upto 168 hrs by TCID50 method; type: functional, organism-based; conditions: Alphacoronavirus 1, 1146, CRFK
Method in brief: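 Crandell-Rees feline kidney cells infected with FIPV-1146; test compounds added to the medium at various concentrations. EC50 was fitted from the dose-dependent inhibition curve with a variable slope. Values are mean ± SD.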

Prothrombin = Prothrombin (Homo sapiens, UniProt P00734); assay: Inhibition of human thrombin; type: toxicity
Method in brief: (§1)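 Commercial purified human proteases were assayed following the manufacturers' procedures. IC50 values are mean ± SD.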

chymotrypsin = chymotrypsin (Homo sapiens, UniProt P17538+P40313+Q6GPI1+Q99895); assay: Inhibition of human chymotrypsin; type: toxicity; method in brief: as §1
Neutrophil elastase = molecular target: T1, Neutrophil elastase (Homo sapiens, UniProt P08246); assay: Inhibition of human neutrophil elastase; type: toxicity; method in brief: as §1
T1 sequence (P08246 whole entry): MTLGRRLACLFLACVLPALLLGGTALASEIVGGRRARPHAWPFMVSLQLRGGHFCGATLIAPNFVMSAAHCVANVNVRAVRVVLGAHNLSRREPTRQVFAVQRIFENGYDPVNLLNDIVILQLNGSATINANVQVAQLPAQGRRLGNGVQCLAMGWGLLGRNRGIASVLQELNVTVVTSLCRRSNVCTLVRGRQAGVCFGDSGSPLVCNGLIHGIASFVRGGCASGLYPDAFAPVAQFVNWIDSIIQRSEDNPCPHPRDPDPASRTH

Cathepsin B = Cathepsin B (Homo sapiens, UniProt P07858); assay: Inhibition of human Cathepsin B; type: toxicity; method in brief: as §1
Cathepsin D = Cathepsin D (Homo sapiens, UniProt P07339); assay: Inhibition of human Cathepsin D; type: toxicity; method in brief: as §1
Cathepsin D, sequence (P07339 65-162 limits assumed): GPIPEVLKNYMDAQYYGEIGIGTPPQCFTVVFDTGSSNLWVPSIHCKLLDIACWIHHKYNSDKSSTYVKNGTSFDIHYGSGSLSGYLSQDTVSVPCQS
Cathepsin D, sequence (P07339 169-412 limits assumed): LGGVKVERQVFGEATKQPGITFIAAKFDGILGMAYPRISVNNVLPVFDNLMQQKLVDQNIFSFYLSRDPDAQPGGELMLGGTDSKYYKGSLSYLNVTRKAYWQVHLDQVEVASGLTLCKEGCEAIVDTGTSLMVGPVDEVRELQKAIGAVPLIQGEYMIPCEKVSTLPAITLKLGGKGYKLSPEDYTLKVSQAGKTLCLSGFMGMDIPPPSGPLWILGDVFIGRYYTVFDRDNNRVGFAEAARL

Cathepsin G = molecular target: T2, Cathepsin G (Homo sapiens, UniProt P08311); assay: Inhibition of human Cathepsin G; type: toxicity; method in brief: as §1
T2 sequence (P08311 whole entry): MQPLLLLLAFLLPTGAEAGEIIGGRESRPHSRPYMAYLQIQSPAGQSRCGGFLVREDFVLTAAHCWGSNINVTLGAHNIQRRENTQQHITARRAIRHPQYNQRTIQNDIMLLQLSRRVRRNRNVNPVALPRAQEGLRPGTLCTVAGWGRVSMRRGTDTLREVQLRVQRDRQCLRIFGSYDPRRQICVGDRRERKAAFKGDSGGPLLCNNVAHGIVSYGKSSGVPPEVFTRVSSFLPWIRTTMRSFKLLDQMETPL

Procathepsin L = Procathepsin L (Homo sapiens, UniProt P07711); assay: Inhibition of human Cathepsin L; type: toxicity; method in brief: as §1
Procathepsin L, sequence (P07711 whole entry): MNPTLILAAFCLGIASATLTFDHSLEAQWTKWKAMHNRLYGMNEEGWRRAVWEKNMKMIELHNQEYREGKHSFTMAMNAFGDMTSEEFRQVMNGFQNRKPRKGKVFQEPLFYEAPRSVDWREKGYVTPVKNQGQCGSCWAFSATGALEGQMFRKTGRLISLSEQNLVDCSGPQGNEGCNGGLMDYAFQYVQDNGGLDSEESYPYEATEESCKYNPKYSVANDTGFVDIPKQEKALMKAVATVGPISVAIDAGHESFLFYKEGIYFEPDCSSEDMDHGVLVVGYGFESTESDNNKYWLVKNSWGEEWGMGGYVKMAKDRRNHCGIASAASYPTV

[5] = Safety index, ratio of CC50 for cytotoxicity against human HEK293T cells to EC50 for antiviral activity against SARS-CoV-2 Wuhan-HU-1 infected in HEK293T cells; type: toxicity, cell-based; conditions: read-out: Ratio CC50/EC50
Method in brief: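 In vitro safety index was calculated as the 293T CC50 divided by the SARS-CoV-2 replicon EC50.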

| Structure (SMILES) | EC50 (SARS-CoV-2) [nM] | IC50 [1] [nM] | IC50 [2] [nM] | CC50 at 72 h [3] [nM] | other results |
| --- | --- | --- | --- | --- | --- |
| CC(C)C[C@H](NC(=O)OCC(C)(C)Sc1ccccc1)C(=O)N[C@@H](C[C@@H]1CCNC1=O)C(O)(C(=O)NC1CC1)S(=O)(=O)O (stereo partly drawn) | 70 | 450 | 180 | > 50000 | – |
| CC(C)C[C@H](NC(=O)OCC(C)(C)Sc1ccccc1)C(=O)N[C@H](C#N)C[C@@H]1CCNC1=O | 60 | 490 | 410 | > 50000 | EC50 [4]: 1320 nM; IC50 (Prothrombin): > 50000 nM; IC50 (chymotrypsin): > 50000 nM; IC50 (Neutrophil elastase): > 50000 nM; IC50 (Cathepsin B): 2600 nM; IC50 (Cathepsin D): > 50000 nM; IC50 (Cathepsin G): > 50000 nM; IC50 (Procathepsin L): 30 nM |
| CC(C)C[C@H](NC(=O)OCC(C)(C)Oc1ccccc1)C(=O)N[C@H](C=O)C[C@@H]1CCNC1=O | – | 310 | 40 | > 50000 | – |
| CC(C)C[C@H](NC(=O)OCC(C)(C)Oc1ccc(Cl)cc1)C(=O)N[C@@H](C[C@@H]1CCNC1=O)C(O)S(=O)(=O)O (stereo partly drawn) | – | 340 | 110 | > 50000 | – |
| CC(C)C[C@H](NC(=O)OCC(C)(C)Sc1nc2ccccc2[nH]1)C(=O)N[C@@H](C[C@@H]1CCNC1=O)C(O)S(=O)(=O)O (stereo partly drawn) | – | – | 210 | > 50000 | – |
| CC(C)C[C@H](NC(=O)OCC(C)(C)Oc1ccc(F)cc1)C(=O)N[C@@H](C[C@@H]1CCNC1=O)C(O)S(=O)(=O)O (stereo partly drawn) | – | 230 | 40 | > 50000 | – |
| CC(C)C[C@H](NC(=O)OCC(C)(C)Sc1nc2ccccc2[nH]1)C(=O)N[C@H](C=O)C[C@@H]1CCNC1=O | – | 300 | 120 | > 50000 | – |
| CC(C)C[C@H](NC(=O)OCCSc1ccccc1)C(=O)N[C@H](C=O)C[C@@H]1CCNC1=O | – | 320 | 140 | > 50000 | – |
| [2H]C([2H])(OC(=O)N[C@@H](CC(C)C)C(=O)N[C@@H](C[C@@H]1CCNC1=O)C(O)S(=O)(=O)[O-])C(C)(C)Oc1ccc(Cl)cc1.[Na+] (stereo partly drawn) | 12 | 170 | 20 | > 50000 | selectivity ratio [5]: 3330 |
| CC(C)C[C@H](NC(=O)OCC(C)(C)Sc1ccc(F)cc1)C(=O)N[C@@H](C[C@@H]1CCNC1=O)C(O)S(=O)(=O)O (stereo partly drawn) | – | 270 | 150 | > 50000 | – |
| CC(C)C[C@H](NC(=O)OCCSc1ccccc1)C(=O)N[C@@H](C[C@@H]1CCNC1=O)C(O)S(=O)(=O)O (stereo partly drawn) | – | 310 | 140 | > 50000 | – |
| CC(C)C[C@H](NC(=O)OCC(C)(O)c1cccc(Cl)c1)C(=O)N[C@@H](C[C@@H]1CCNC1=O)C(O)S(=O)(=O)O (mixture of isomers) | 25 | 320 | 100 | > 50000 | – |
| CC(C)C[C@H](NC(=O)OCC(C)(O)c1cccc(Cl)c1)C(=O)N[C@H](C=O)C[C@@H]1CCNC1=O (mixture of isomers) | 25 | 290 | 120 | > 50000 | – |
| CC(C)C[C@H](NC(=O)OCC(C)(C)[S+]([O-])c1ccccc1)C(=O)N[C@@H](C[C@@H]1CCNC1=O)C(O)S(=O)(=O)O (mixture of isomers) | – | 350 | 250 | > 50000 | – |
| CC(C)C[C@H](NC(=O)OCC(C)(C)Oc1ccc(F)cc1)C(=O)N[C@H](C=O)C[C@@H]1CCNC1=O | – | 220 | – | > 50000 | EC50 [4]: 70 nM; IC50 (Prothrombin): > 50000 nM; IC50 (chymotrypsin): > 50000 nM; IC50 (Neutrophil elastase): > 50000 nM; IC50 (Cathepsin B): 1900 nM; IC50 (Cathepsin D): > 50000 nM; IC50 (Cathepsin G): > 50000 nM; IC50 (Procathepsin L): 30 nM |
| CC(C)C[C@H](NC(=O)OCC(C)(C)Oc1cccc(Cl)c1)C(=O)N[C@@H](C[C@@H]1CCNC1=O)C(O)S(=O)(=O)O (stereo partly drawn) | 14 | 210 | 20 | > 50000 | selectivity ratio [5]: 3330 |
| CC(C)C[C@H](NC(=O)OCC(C)(C)Oc1cccc(F)c1)C(=O)N[C@H](C=O)C[C@@H]1CCNC1=O | – | 200 | 50 | > 50000 | – |

| Structure (SMILES) | EC50 (SARS-CoV-2) [nM] | IC50 [1] [nM] | IC50 [2] [nM] | CC50 at 72 h [3] [nM] | other results |
| --- | --- | --- | --- | --- | --- |
| CC(C)C[C@H](NC(=O)OCC(C)(C)Sc1ccccc1)C(=O)N[C@@H](C[C@@H]1CCNC1=O)C(O)S(=O)(=O)O (stereo partly drawn) | 10 | 90 | – | > 50000 | selectivity ratio [5]: 3330 |
| CC(C)C[C@H](NC(=O)OCC(C)(C)Sc1ccccc1)C(=O)N[C@@H](C[C@@H]1CCNC1=O)C(=O)C(=O)NC1CC1 | 50 | 210 | – | > 50000 | EC50 [4]: 710 nM; IC50 (Prothrombin): > 50000 nM; IC50 (chymotrypsin): > 50000 nM; IC50 (Neutrophil elastase): > 50000 nM; IC50 (Cathepsin B): 2000 nM; IC50 (Cathepsin D): > 50000 nM; IC50 (Cathepsin G): > 50000 nM; IC50 (Procathepsin L): 40 nM |
| CC(C)C[C@H](NC(=O)OCC(C)(C)Oc1ccccc1)C(=O)N[C@@H](C[C@@H]1CCNC1=O)C(O)S(=O)(=O)O (stereo partly drawn) | – | 240 | 20 | > 50000 | – |
| CC(C)C[C@H](NC(=O)OCC(C)(C)[S+]([O-])c1ccccc1)C(=O)N[C@H](C=O)C[C@@H]1CCNC1=O (mixture of isomers) | – | 330 | 190 | > 50000 | – |
| CC(C)C[C@H](NC(=O)OCC(C)(C)Oc1cccc(F)c1)C(=O)N[C@@H](C[C@@H]1CCNC1=O)C(O)S(=O)(=O)O (stereo partly drawn) | – | 120 | 40 | > 50000 | – |
| CC(C)C[C@H](NC(=O)OCC(C)(C)S(=O)(=O)c1ccccc1)C(=O)N[C@@H](C[C@@H]1CCNC1=O)C(O)S(=O)(=O)O (stereo partly drawn) | – | 200 | 280 | > 50000 | – |
| CC(C)C[C@H](NC(=O)OCc1ccccc1)C(=O)N[C@H](C=O)C[C@@H]1CCNC1=O | 31 | – | 280 | […] | – |
| CC(C)C[C@H](NC(=O)OCC(C)(C)S(=O)(=O)c1ccccc1)C(=O)N[C@H](C=O)C[C@@H]1CCNC1=O | – | 190 | 260 | > 50000 | – |
| CC(C)C[C@H](NC(=O)OCC(C)(C)Sc1cccc(Cl)c1)C(=O)N[C@@H](C[C@@H]1CCNC1=O)C(O)S(=O)(=O)O (stereo partly drawn) | 11 | 170 | 100 | > 50000 | selectivity ratio [5]: 3330 |
| [2H]C([2H])(OC(=O)N[C@@H](CC(C)C)C(=O)N[C@@H](C[C@@H]1CCNC1=O)C(O)S(=O)(=O)[O-])C(C)(C)Sc1ccccc1.[Na+] (stereo partly drawn) | 12 | 310 | 40 | > 50000 | selectivity ratio [5]: 3330 |
| CC(C)C[C@H](NC(=O)OCc1ccccc1)C(=O)N[C@@H](C[C@@H]1CCNC1=O)C(O)S(=O)(=O)O (stereo partly drawn) | 27 | – | – | – | – |
| CC(C)C[C@H](NC(=O)OCC(C)(C)Sc1cccc(F)c1)C(=O)N[C@H](C=O)C[C@@H]1CCNC1=O | 9 | 140 | 100 | > 50000 | selectivity ratio [5]: 3330 |
| CC(C)C[C@H](NC(=O)OCC(C)(C)Oc1ccc(Cl)cc1)C(=O)N[C@H](C=O)C[C@@H]1CCNC1=O | – | 460 | 20 | > 50000 | – |
| CC(C)C[C@H](NC(=O)OCC(C)(C)Sc1ccc(F)cc1)C(=O)N[C@H](C=O)C[C@@H]1CCNC1=O | – | 170 | 190 | > 50000 | – |
| [2H]C([2H])(OC(=O)N[C@@H](CC(C)C)C(=O)N[C@H](C=O)C[C@@H]1CCNC1=O)C(C)(C)Oc1cccc(Cl)c1 | – | 300 | 40 | > 50000 | – |
| [2H]C([2H])(OC(=O)N[C@@H](CC(C)C)C(=O)N[C@@H](C[C@@H]1CCNC1=O)C(O)S(=O)(=O)[O-])C(C)(C)Oc1cccc(Cl)c1.[Na+] (stereo partly drawn) | – | 280 | 70 | > 50000 | – |
| CC(C)C[C@H](NC(=O)OCC(C)(C)Sc1cccc(F)c1)C(=O)N[C@@H](C[C@@H]1CCNC1=O)C(O)S(=O)(=O)O (stereo partly drawn) | 10 | 130 | – | > 50000 | selectivity ratio [5]: 3330 |
